{"source": "ChEMBL document CHEMBL1944532", "about": "“Synthesis and evaluation of anticancer activity of some novel 6-aryl-2-(p-sulfamylphenyl)-pyridazin-3(2H)-ones” (Eur J Med Chem, 2012)", "key": {"[1]": {"tested_on": "NCI-H460", "experiment": "Cytotoxicity against human NCI-H460 cells assessed as cell growth at 10 uM after 48 hrs by SRB assay", "format": "functional", "conditions": "NCI-H460, 48 h, read-out: Activity", "outline": "(§1)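 NCI primary single-dose screen at 10^-5 M against the full panel of about 60 human tumor cell lines. Cells were in RPMI-1640 with 5% fetal calf serum and 2 mM L-glutamine and preincubated 24 h. Compound was given in DMSO with 48 h exposure. Growth was estimated by sulforhodamine B protein assay.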"}, "[2]": {"tested_on": "SK-MEL-28", "experiment": "Cytotoxicity against human SK-MEL-28 cells assessed as cell growth at 10 uM after 48 hrs by SRB assay", "format": "functional", "conditions": "SK-MEL-28, 48 h, read-out: Activity", "outline": "(§2)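 NCI primary one-dose screen at 10^-5 M against the full panel of about 60 human tumour cell lines, run to the NCI Drug Evaluation Branch protocol.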"}, "[3]": {"tested_on": "OVCAR-5", "experiment": "Antitumor activity against human OVCAR5 cells implanted in mouse dosed qd for 4 days by formazan dye-based hollow fiber assay", "format": "functional, organism-based", "outline": "(§3)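 Cells grown inside polyvinylidene fluoride hollow fibers; each line implanted into both intraperitoneal and subcutaneous compartments in mice. Compound given ip at two doses on a QD x 4 schedule. Fibers then recovered and viable cell mass measured by formazan dye conversion. Scored 2 per dose giving ≥50% reduction in viable cell mass (%T/C 50).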"}, "[4]": {"tested_on": "ACHN", "experiment": "Cytotoxicity against human ACHN cells assessed as cell growth at 10 uM after 48 hrs by SRB assay", "format": "functional", "conditions": "read-out: Activity", "outline": "(§4)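 NCI primary single-dose screen at 10^-5 M against the ~60 human tumour cell line panel. Cells grown in RPMI-1640 with 5% fetal calf serum and 2 mM L-glutamine and pre-incubated 24 h before compound addition. Compound added from DMSO solution with 48 h exposure. Growth read by sulforhodamine B protein staining.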"}, "[5]": {"tested_on": "SW-620", "experiment": "Cytotoxicity against human SW620 cells assessed as cell growth at 10 uM after 48 hrs by SRB assay", "format": "functional", "conditions": "SW-620, 48 h, read-out: Activity", "outline": "as §2"}, "[6]": {"tested_on": "OVCAR-5", "experiment": "Cytotoxicity against human OVCAR5 cells after 48 hrs by SRB assay", "format": "functional", "conditions": "OVCAR-5, 48 h", "outline": "(§5)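 NCI five-dose screen on the ~60-line human tumor panel. Cells grown in RPMI-1640 with 5% fetal calf serum and 2 mM L-glutamine, seeded at line-dependent density and preincubated 24 h. Compound added from DMSO at 10-fold dilutions from 10^-4 to 10^-8 M, continuous exposure 48 h. Growth read by sulforhodamine B protein stain. GI50, TGI and LC50 derived per line.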"}, "[7]": {"tested_on": "HCC 2998", "experiment": "Cytotoxicity against human HCC2998 cells assessed as cell growth at 10 uM after 48 hrs by SRB assay", "format": "functional", "conditions": "HCC 2998, 48 h, read-out: Activity", "outline": "as §4"}, "[8]": {"tested_on": "SK-MEL-2", "experiment": "Cytotoxicity against human SK-MEL-2 cells after 48 hrs by SRB assay", "format": "functional", "conditions": "SK-MEL-2, 48 h", "outline": "as §5"}, "[9]": {"tested_on": "MCF7", "experiment": "Cytotoxicity against human MCF7 cells assessed as cell growth at 10 uM after 48 hrs by SRB assay", "format": "functional", "conditions": "MCF7, 48 h, read-out: Activity", "outline": "as §1"}, "[10]": {"tested_on": "IGROV-1", "experiment": "Cytotoxicity against human IGROV1 cells after 48 hrs by SRB assay", "format": "functional", "conditions": "IGROV-1, 48 h", "outline": "(§6)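 NCI ~60-line panel in RPMI-1640 with 5% fetal calf serum and 2 mM L-glutamine, pre-incubated 24 h. Compound in DMSO tested at five 10-fold concentrations (10^-4 to 10^-8 M) with 48 h continuous exposure. Growth measured by sulforhodamine B protein assay. GI50 (50% net growth inhibition), TGI (total inhibition) and LC50 (50% net cell death) derived from dose-response.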"}, "[11]": {"tested_on": "BT-549", "experiment": "Cytotoxicity against human BT549 cells assessed as cell growth at 10 uM after 48 hrs by SRB assay", "format": "functional", "conditions": "BT-549, 48 h, read-out: Activity", "outline": "as §4"}, "[12]": {"tested_on": "RXF 393", "experiment": "Cytotoxicity against human RXF393 cells assessed as cell growth at 10 uM after 48 hrs by SRB assay", "format": "functional", "conditions": "RXF 393, 48 h, read-out: Activity", "outline": "as §1"}, "[13]": {"tested_on": "NCI-H23", "experiment": "Cytotoxicity against human NCI-H23 cells assessed as cell growth at 10 uM after 48 hrs by SRB assay", "format": "functional", "conditions": "NCI-H23, 48 h, read-out: Activity", "outline": "as §1"}, "[14]": {"tested_on": "HCT-116", "experiment": "Cytotoxicity against human HCT116 cells assessed as cell growth at 10 uM after 48 hrs by SRB assay", "format": "functional", "conditions": "HCT-116, 48 h, read-out: Activity", "outline": "as §4"}, "[15]": {"tested_on": "MDA-MB-435", "experiment": "Cytotoxicity against human MDA-MB-435 cells after 48 hrs by SRB assay", "format": "functional", "conditions": "MDA-MB-435, 48 h", "outline": "as §5"}, "[16]": {"tested_on": "IGROV-1", "experiment": "Cytotoxicity against human IGROV1 cells assessed as cell growth at 10 uM after 48 hrs by SRB assay", "format": "functional", "conditions": "IGROV-1, 48 h, read-out: Activity", "outline": "as §4"}, "[17]": {"tested_on": "U-251", "experiment": "Cytotoxicity against human U251 cells after 48 hrs by SRB assay", "format": "functional", "conditions": "U-251, 48 h", "outline": "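NCI 60-cell-line five-dose screen. Cells were grown in 1640 medium with 5% fetal calf serum and 2 mM L-glutamine, with inoculum density set by cell line, and pre-incubated 24 h. Compound in DMSO was added at 10^-4 to 10^-8 M (10-fold steps) with 48 h continuous exposure. Growth was read by SRB protein assay, and GI50, TGI and LC50 were derived from dose-response.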"}, "[18]": {"tested_on": "DU-145", "experiment": "Cytotoxicity against human DU145 cells after 48 hrs by SRB assay", "format": "functional", "conditions": "DU-145, 48 h", "outline": "as §6"}, "[19]": {"tested_on": "MDA-MB-231", "experiment": "Cytotoxicity against human MDA-MB-231 cells assessed as cell growth at 10 uM after 48 hrs by SRB assay", "format": "functional", "conditions": "MDA-MB-231, 48 h, read-out: Activity", "outline": "as §1"}, "[20]": {"tested_on": "LOX IMVI", "experiment": "Antitumor activity against human LOXIMVI cells implanted in mouse dosed qd for 4 days by formazan dye-based hollow fiber assay", "format": "functional, organism-based", "outline": "as §3"}, "[21]": {"tested_on": "SF-268", "experiment": "Cytotoxicity against human SF268 cells after 48 hrs by SRB assay", "format": "functional", "conditions": "SF-268, 48 h", "outline": "as §5"}, "[22]": {"tested_on": "NCI-H322M", "experiment": "Cytotoxicity against human NCI-H322M cells assessed as cell growth at 10 uM after 48 hrs by SRB assay", "format": "functional", "conditions": "read-out: Activity", "outline": "as §1"}, "[23]": {"tested_on": "HOP-62", "experiment": "Cytotoxicity against human HOP62 cells after 48 hrs by SRB assay", "format": "functional", "conditions": "HOP-62, 48 h", "outline": "as §6"}, "[24]": {"tested_on": "MOLT-4", "experiment": "Cytotoxicity against human MOLT4 cells assessed as cell growth at 10 uM after 48 hrs by SRB assay", "format": "functional", "conditions": "MOLT-4, 48 h, read-out: Activity", "outline": "as §1"}}, "note": "Activity calls are given as the source filed them. The calls are words filed in the database; no cut-off is given here.", "data": [{"compound": "CCc1ccc(-c2ccc(=O)n(-c3ccc(S(N)(=O)=O)cc3)n2)cc1", "values": [{"measurement": "growth at 10 µM", "setting": "[1]", "value": 12.6, "unit": "%"}, {"measurement": "growth at 10 µM", "setting": "[2]", "value": 49.4, "unit": "%"}, {"measurement": "Activity", "setting": "[3]", "value": "inactive"}, {"measurement": "growth at 10 µM", "setting": "[4]", "value": 60.3, "unit": "%"}, {"measurement": "growth at 10 µM", "setting": "[5]", "value": 35, "unit": "%"}, {"measurement": "LC50", "setting": "[6]", "value": "> 100", "unit": "µM"}, {"measurement": "GI50", "setting": "[6]; read-out: GI50", "value": 41.4, "unit": "µM"}, {"measurement": "GI50", "setting": "[6]; read-out: pGI50 (converted)", "value": 41.7, "unit": "µM"}, {"measurement": "TGI", "setting": "[6]; read-out: pTGI", "value": "> 100", "unit": "µM"}, {"measurement": "growth at 10 µM", "setting": "[7]", "value": 53.9, "unit": "%"}, {"measurement": "LC50", "setting": "[8]", "value": "> 100", "unit": "µM"}, {"measurement": "GI50", "setting": "[8]; read-out: GI50", "value": 10.7, "unit": "µM"}, {"measurement": "GI50", "setting": "[8]; read-out: pGI50 (converted)", "value": 10.7, "unit": "µM"}, {"measurement": "TGI", "setting": "[8]; read-out: pTGI (converted)", "value": 72.4, "unit": "µM"}, {"measurement": "growth at 10 µM", "setting": "[9]", "value": 30.1, "unit": "%"}, {"measurement": "LC50", "setting": "[10]", "value": "> 100", "unit": "µM"}, {"measurement": "GI50", "setting": "[10]; read-out: GI50", "value": 3.81, "unit": "µM"}, {"measurement": "GI50", "setting": "[10]; read-out: pGI50 (converted)", "value": 3.8, "unit": "µM"}, {"measurement": "TGI", "setting": "[10]; read-out: pTGI", "value": "> 100", "unit": "µM"}, {"measurement": "growth at 10 µM", "setting": "[11]", "value": 7.69, "unit": "%"}, {"measurement": "growth at 10 µM", "setting": "[12]", "value": -31.8, "unit": "%"}, {"measurement": "growth at 10 µM", "setting": "[13]", "value": 59.9, "unit": "%"}, {"measurement": "growth at 10 µM", "setting": "[14]", "value": 16.8, "unit": "%"}, {"measurement": "LC50", "setting": "[15]", "value": "> 100", "unit": "µM"}, {"measurement": "GI50", "setting": "[15]; read-out: GI50", "value": 0.223, "unit": "µM"}, {"measurement": "GI50", "setting": "[15]; read-out: pGI50 (converted)", "value": 0.224, "unit": "µM"}, {"measurement": "TGI", "setting": "[15]; read-out: pTGI (converted)", "value": 2.19, "unit": "µM"}, {"measurement": "growth at 10 µM", "setting": "[16]", "value": -5.72, "unit": "%"}, {"measurement": "LC50", "setting": "[17]", "value": "> 100", "unit": "µM"}, {"measurement": "GI50", "setting": "[17]; read-out: GI50", "value": 1.58, "unit": "µM"}, {"measurement": "GI50", "setting": "[17]; read-out: pGI50 (converted)", "value": 1.58, "unit": "µM"}, {"measurement": "TGI", "setting": "[17]; read-out: pTGI (converted)", "value": 24, "unit": "µM"}, {"measurement": "LC50", "setting": "[18]", "value": "> 100", "unit": "µM"}, {"measurement": "GI50", "setting": "[18]; read-out: GI50", "value": 13.8, "unit": "µM"}, {"measurement": "GI50", "setting": "[18]; read-out: pGI50 (converted)", "value": 13.8, "unit": "µM"}, {"measurement": "TGI", "setting": "[18]; read-out: pTGI", "value": "> 100", "unit": "µM"}, {"measurement": "growth at 10 µM", "setting": "[19]", "value": 66.8, "unit": "%"}, {"measurement": "Activity", "setting": "[20]", "value": "inactive"}, {"measurement": "LC50", "setting": "[21]", "value": "> 100", "unit": "µM"}, {"measurement": "GI50", "setting": "[21]; read-out: GI50", "value": 4.25, "unit": "µM"}, {"measurement": "GI50", "setting": "[21]; read-out: pGI50 (converted)", "value": 4.27, "unit": "µM"}, {"measurement": "TGI", "setting": "[21]; read-out: pTGI (converted)", "value": 47.9, "unit": "µM"}, {"measurement": "growth at 10 µM", "setting": "[22]", "value": 115, "unit": "%"}, {"measurement": "LC50", "setting": "[23]", "value": 70.8, "unit": "µM"}, {"measurement": "GI50", "setting": "[23]; read-out: GI50", "value": 2.48, "unit": "µM"}, {"measurement": "GI50", "setting": "[23]; read-out: pGI50 (converted)", "value": 2.45, "unit": "µM"}, {"measurement": "TGI", "setting": "[23]; read-out: pTGI (converted)", "value": 22.4, "unit": "µM"}, {"measurement": "growth at 10 µM", "setting": "[24]", "value": 16, "unit": "%"}]}]}
